Calls of active or inactive are those of the source. The calls are words filed in the database; no cut-off is given here.
Key:
Leishmania amazonensis [1] = test: Antileishmanial activity against axenic amastigote forms of Leishmania amazonensis after 72 hrs by XTT/PMS dye based spectrophotometric analysis; type: functional, organism-based
In short: (§1)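 Log-phase parasites (promastigotes 48 h, axenic amastigotes 72 h) plated at the printed density with increasing compound concentrations; 72 h at 25 °C (promastigotes) or 32 °C (axenic amastigotes). XTT/PMS (0.5 and 0.3 mg/mL) added in the dark, absorbance at 450 nm after 4 h; IC50 versus negative control by regression. Mean ± SD of at least three independent experiments.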

[2] = Selectivity index, ratio of CC50 for mouse J774A1 cells to IC50 for promastigote forms of Leishmania amazonensis; type: toxicity; conditions: read-out: Ratio CC50/IC50
In short: (§2)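 Selectivity index calculated as CC50 in J774-A1 macrophages (48 h MTT) divided by IC50 for L. amazonensis promastigotes or axenic amastigotes (72 h XTT/PMS).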

Leishmania amazonensis [3] = test: Antileishmanial activity against promastigote forms of Leishmania amazonensis after 72 hrs by XTT/PMS dye based spectrophotometric analysis; type: functional, organism-based; in short: as §1
[4] = Selectivity index, ratio of CC50 for mouse J774A1 cells to IC50 for axenic amastigote forms of Leishmania amazonensis; type: toxicity; conditions: read-out: Ratio CC50/IC50; in short: as §2
[5] = Cytotoxicity against mouse J774A1 cells assessed as reduction in cell viability after 48 hrs by MTT assay; type: cell-based, J774.A1
In short: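 J774-A1 macrophages in RPMI 1640 with 10% FBS, plated and left 24 h at 37 °C, 5% CO2. Supernatant then replaced by increasing compound concentrations for 48 h. After a PBS wash, MTT (2 mg/mL) was added for 4 h at 25 °C in the dark, formazan dissolved in DMSO, absorbance read at 570 nm. CC50 by regression versus negative control; at least three experiments.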

Leishmania amazonensis [6] = test: Antileishmanial activity against promastigote forms of Leishmania amazonensis MHOM/BR/75/Josefa after 72 hrs by haemocytometry; type: functional, organism-based
[7] = Selectivity index, ratio of CC50 for mouse J774.G8 cells to IC50 for promastigote forms of Leishmania amazonensis MHOM/BR/75/Josefa; type: toxicity; conditions: read-out: Ratio CC50/IC50
Leishmania amazonensis [8] = test: Induction of ultrastructural alteration in promastigote forms of Leishmania amazonensis assessed as ultrastructural alteration in mitochondrial membrane at 6.2 uM after 24 hrs by transmission electron microscopic analysis; type: functional, organism-based
In short: (§3)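 Promastigotes (1 x 10^6/mL) exposed to 6.2 μM for 24, 48 or 72 h at 25 °C alongside untreated controls. Fixed in 2.5% glutaraldehyde in 0.1 M cacodylate buffer. For TEM, post-fixed 1 h in 1% OsO4 with 0.8% potassium ferrocyanide in cacodylate buffer. For SEM, samples were gold-coated before viewing.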

Leishmania amazonensis [9] = test: Induction of ultrastructural alteration in promastigote forms of Leishmania amazonensis assessed as alteration in flagellar pocket with vacuoles at 6.2 uM after 72 hrs by transmission electron microscopic analysis; type: functional, organism-based; in short: as §3
Leishmania amazonensis [10] = test: Induction of ultrastructural alteration in promastigote forms of Leishmania amazonensis assessed as formation of mitochondrial swelling at 6.2 uM after 72 hrs by transmission electron microscopic analysis; type: functional, organism-based; in short: as §3
Leishmania amazonensis [11] = test: Induction of ultrastructural alteration in promastigote forms of Leishmania amazonensis assessed as formation of storage-lipid bodies at 6.2 uM after 48 hrs by transmission electron microscopic analysis; type: functional, organism-based; in short: as §3
Leishmania amazonensis [12] = test: Induction of ultrastructural alteration in promastigote forms of Leishmania amazonensis assessed as ultrastructural alteration in plasma membrane at 6.2 uM after 24 hrs by transmission electron microscopic analysis; type: functional, organism-based; in short: as §3
Leishmania amazonensis [13] = test: Induction of lipid body storage in promastigote forms of Leishmania amazonensis at IC90 after 24 hrs by nile red staining based fluorescence assay relative to control; type: functional
Leishmania amazonensis [14] = test: Induction of ultrastructural alteration in promastigote forms of Leishmania amazonensis assessed as formation of mitochondrial swelling at 6.2 uM after 48 hrs by transmission electron microscopic analysis; type: functional, organism-based; in short: as §3
Leishmania amazonensis [15] = test: Induction of morphological alteration in promastigote forms of Leishmania amazonensis assessed as reduction in cell volume at 6.2 uM after 24 to 72 hrs by scanning electron microscopic analysis; type: functional, organism-based; in short: as §3
Leishmania amazonensis [16] = test: Induction of lipid body storage in promastigote forms of Leishmania amazonensis at IC50 after 24 hrs by nile red staining based fluorescence assay relative to control; type: functional
Leishmania amazonensis [17] = test: Induction of ROS generation in promastigote forms of Leishmania amazonensis at IC50 after 24 hrs by H2DCFDA staining based spectrofluorometric analysis relative to control; type: functional
Leishmania amazonensis [18] = test: Induction of ROS generation in promastigote forms of Leishmania amazonensis at IC90 after 24 hrs by H2DCFDA staining based spectrofluorometric analysis relative to control; type: functional
Leishmania amazonensis [19] = test: Induction of ROS generation in promastigote forms of Leishmania amazonensis at IC50 to IC90 uM after 24 hrs in presence of NAC by H2DCFDA staining based spectrofluorometric analysis; type: functional, organism-based
Leishmania amazonensis [20] = test: Induction of morphological alteration in promastigote forms of Leishmania amazonensis assessed as cell rounding at 6.2 uM after 24 to 72 hrs by scanning electron microscopic analysis; type: functional, organism-based; in short: as §3
Leishmania amazonensis [21] = test: Induction of ultrastructural alteration in promastigote forms of Leishmania amazonensis assessed as alteration in plasma membrane at 6.2 uM after 48 hrs by transmission electron microscopic analysis; type: functional, organism-based; in short: as §3
Leishmania amazonensis [22] = test: Antileishmanial activity against axenic amastigote forms of Leishmania amazonensis MHOM/BR/75/Josefa after 72 hrs by haemocytometry; type: functional, organism-based

Structure (SMILES) | selectivity ratio [2] | IC50 (Leishmania amazonensis [3]) | CC50 at 48 h [5] | other results
CC(C)Nc1nc(NNC(=O)c2cc3c([nH]c4ccccc43)c(-c3ccccc3)n2)nc(NC(C)C)n1 | 2.6 | 39.7 µM | 103 µM | IC50 (Leishmania amazonensis [1]): 32.5 µM; selectivity ratio [4]: 3.16
CC(C)Nc1nc(NCCNC(=O)c2cc3c([nH]c4ccccc43)c(-c3ccc(F)cc3)n2)nc(NC(C)C)n1 | – | > 100 µM | – | –
CCCCNC(=O)c1cc2c([nH]c3ccccc32)c(-c2ccc(OC)cc2)n1 | – | – | – | IC50 (Leishmania amazonensis [6]): 0.25 µM; selectivity ratio [7]: 2080
COc1ccc(-c2nc(C(=O)NNc3nc(NC(C)C)nc(NC(C)C)n3)cc3c2[nH]c2ccccc23)cc1 | – | > 100 µM | – | –
O=C(NCCCCCCNc1nc(Cl)nc(Cl)n1)c1cc2c([nH]c3ccccc32)c(-c2ccccc2)n1 | – | > 100 µM | – | –
NNc1nc(NN)nc(NCCNC(=O)c2cc3c([nH]c4ccccc43)c(-c3ccccc3)n2)n1 | – | > 100 µM | – | –
CCCCCCCCCCCCCCCCOP(=O)([O-])OCC[N+](C)(C)C [MILTEFOSINE] | 2.2 | 18.5 µM | 40.5 µM | IC50 (Leishmania amazonensis [1]): 2.4 µM; selectivity ratio [4]: 16.9
COc1ccc(-c2nc(C(=O)NCCNc3nc(Cl)nc(Cl)n3)cc3c2[nH]c2ccccc23)cc1 | 3 | 67.5 µM | 201 µM | IC50 (Leishmania amazonensis [1]): 1 µM; selectivity ratio [4]: 201
O=C(NCCNc1nc(Cl)nc(Cl)n1)c1cc2c([nH]c3ccccc32)c(-c2cccc([N+](=O)[O-])c2)n1 | 16.3 | 5.1 µM | 83.1 µM | IC50 (Leishmania amazonensis [1]): 1.1 µM; selectivity ratio [4]: 75.5
CC(C)Nc1nc(NNC(=O)c2cc3c([nH]c4ccccc43)c(-c3ccc(F)cc3)n2)nc(NC(C)C)n1 | 1.2 | 43.4 µM | 50 µM | –
O=C(NNc1nc(Cl)nc(Cl)n1)c1cc2c([nH]c3ccccc32)c(-c2ccccc2)n1 | 2.2 | 43.3 µM | 94.5 µM | IC50 (Leishmania amazonensis [1]): 1.1 µM; selectivity ratio [4]: 85.9
O=C(NNc1nc(Cl)nc(Cl)n1)c1cc2c([nH]c3ccccc32)c(-c2ccc(F)cc2)n1 | – | > 100 µM | – | –
O=C(NCCNc1nc(NC2CCCCC2)nc(NC2CCCCC2)n1)c1cc2c([nH]c3ccccc32)c(-c2ccccc2)n1 | – | > 100 µM | – | –
O=C(NCCNc1nc(Cl)nc(Cl)n1)c1cc2c([nH]c3ccccc32)c(-c2ccc(F)cc2)n1 | – | > 100 µM | – | –
COc1ccc(-c2nc(C(=O)NCCNc3nc(NC(C)C)nc(NC(C)C)n3)cc3c2[nH]c2ccccc23)cc1 | 23.5 | 6.2 µM | 146 µM | Activity (Leishmania amazonensis [8]): Active; Activity (Leishmania amazonensis [9]): Active; IC50 (Leishmania amazonensis [1]): 1.2 µM; Activity (Leishmania amazonensis [10]): Active; Activity (Leishmania amazonensis [11]): Active; Activity (Leishmania amazonensis [12]): Active; Activity (Leishmania amazonensis [13]): 428.6%; Activity (Leishmania amazonensis [14]): Active; Activity (Leishmania amazonensis [15]): Active; selectivity ratio [4]: 121; Activity (Leishmania amazonensis [16]): 9%; Activity (Leishmania amazonensis [17]): 81.9%; Activity (Leishmania amazonensis [18]): 184.8%; Activity (Leishmania amazonensis [19]): Active; Activity (Leishmania amazonensis [20]): Active; Activity (Leishmania amazonensis [21]): Active
O=C(NNc1nc(Cl)nc(Cl)n1)c1cc2c([nH]c3ccccc32)c(-c2ccccc2Cl)n1 | 0.6 | 34.1 µM | 22 µM | –
O=C(NCCNc1nc(Cl)nc(Cl)n1)c1cc2c([nH]c3ccccc32)c(-c2ccccc2)n1 | 4.4 | 30.9 µM | 135 µM | IC50 (Leishmania amazonensis [1]): 1.9 µM; selectivity ratio [4]: 70.8
CC(C)Nc1nc(NCCNC(=O)c2cc3c([nH]c4ccccc43)c(-c3ccccc3)n2)nc(NC(C)C)n1 | 13.1 | 7.5 µM | 98.1 µM | IC50 (Leishmania amazonensis [1]): 35 µM; selectivity ratio [4]: 2.8
O=C(NCCNc1nc(NCc2ccccc2)nc(NCc2ccccc2)n1)c1cc2c([nH]c3ccccc32)c(-c2ccccc2)n1 | – | > 100 µM | – | –
CN1CCN(c2nc(NCCNC(=O)c3cc4c([nH]c5ccccc54)c(-c4ccccc4)n3)nc(N3CCN(C)CC3)n2)CC1 | – | > 100 µM | – | –
O=C(NCCNc1nc(N2CCOCC2)nc(N2CCOCC2)n1)c1cc2c([nH]c3ccccc32)c(-c2ccccc2)n1 | – | > 100 µM | – | –
O=C(NCCNc1nc(Cl)nc(Cl)n1)c1cc2c([nH]c3ccccc32)c(-c2ccccc2Cl)n1 | 3.8 | 7.6 µM | 28.5 µM | –
COc1ccc(-c2nc(C(=O)NCc3ccccc3)cc3c2[nH]c2ccccc23)cc1 | – | – | – | IC50 (Leishmania amazonensis [22]): 1 µM; IC50 (Leishmania amazonensis [6]): 2.6 µM
COc1ccc(-c2nc(C(=O)NNc3nc(Cl)nc(Cl)n3)cc3c2[nH]c2ccccc23)cc1 | – | > 100 µM | – | –
CC(C)Nc1nc(NCCNC(=O)c2cc3c([nH]c4ccccc43)c(-c3ccccc3Cl)n2)nc(NC(C)C)n1 | – | > 100 µM | – | –
CC(C)Nc1nc(NNC(=O)c2cc3c([nH]c4ccccc43)c(-c3ccccc3Cl)n2)nc(NC(C)C)n1 | – | > 100 µM | – | –
CC(C)Nc1nc(NCCNC(=O)c2cc3c([nH]c4ccccc43)c(-c3cccc([N+](=O)[O-])c3)n2)nc(NC(C)C)n1 | 1.9 | 44.6 µM | 86.3 µM | –
